# From PubChem
# The full list was thinned out, with hits kept by preference.
# HCT116 PTEN-null – growth suppressors of cells with PTEN tumor suppressor deletion. 140,000 compounds, 1.2% hits. HCT116 PTEN-null viability, CellTiter-Glo, 60 h; stronger effect = lower value. AID 827. viability, % at 10 µM;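 active means viability at or below a set limit, 4 SD under the median of all tested compounds, cut at about 3.7% in these data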;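 further: PTEN knockout HCT116 line with beta catenin targeted HCT116 as companion control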
# Fibroblast inh – blocks proliferation of human lung fibroblasts; LL 47 human lung fibroblast viability, ATP luminescence; stronger effect = lower value; AID 719; 85,000 compounds, 1.1% hits; viability, % at 10 µM;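 active means viability at or below 50% in the single dose screen; inactive means viability above 50%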;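 further: compound exposure lasted 72 h before the ATP readout; 100% = median luminescence of untreated cell-only wells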
#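 Test system: LL 47 human lung fibroblasts / Incubation: 72 h compound exposure at 37 °C after overnight plating / Technique: luminescent ATP detection, CellTiter-Glo / Compound dosing: 0.1% DMSO in all compound wells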
# bCat KO growth – beta-catenin-lacking colon tumor cell growth suppression | HCT116 beta-catenin knockout viability, CellTiter-Glo, 60 h; stronger effect = lower value | viability, % at 10 µM | 140,000 compounds, 1.5% hits;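 active means viability at or under a set limit, the compound median less 4 SD, cut at about 6% in these data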;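 further: 0% = Hyamine 1622 control at 20 µM and 100% = untreated cell control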
# HUVEC inhibit – human endothelial cell proliferation inhibition; HUVEC proliferation, CellTiter-Glo luminescence, 72 h; stronger effect = lower value; viability, % at 10 µM (by protocol); 86,000 compounds, 1.1% hits; AID 648;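 active means viability at or below 30%; inactive means viability above 30%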;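 further: 100% = median luminescence of DMSO-only cell control wells on each plate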
# H69AR inhibit – blocks growth of human H69AR lung tumor cells. AID 598. viability, % at 10 µM. H69AR lung tumor viability, ATP luminescence, 72 h; stronger effect = lower value. 85,000 compounds, 6% hits;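 active means viability at or below 40%; inactive means viability above 40%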;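 further: multidrug resistant small cell line overexpressing MRP-1 efflux transporter; 100% = mean luminescence of untreated control wells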
# Active calls of the source: *; . = no result shown.
SMILES,HCT116 PTEN-null,Fibroblast inh,bCat KO growth,HUVEC inhibit,H69AR inhibit
Cc1ccc(N2C(=O)/C(=C/c3ccc(CN(CCC#N)S(C)(=O)=O)o3)C(=O)NC2=S)cc1,100,.,103,.,.
CN1C(=O)C(=Cc2ccccc2OCc2ccccc2Cl)C(=O)N(C)C1=O,48,.,43,.,.
COc1ccc(CCNC(=O)c2c(N)n(CCN3CCOCC3)c3nc4ccccc4nc23)cc1OC,21,92,33,59,12*
Cc1ccc(NC(=O)CN2C(=O)CN=C(c3ccccc3)c3cc(Cl)ccc32)cc1,47,85,44,85,25*
CCOC(=O)c1c(NC(=O)c2c(N)n(CCCOC)c3nc4ccccc4nc23)sc2c1CCCC2,15,90,4.0*,76,11*
C[C@H]1CCCC(=O)CCC/C=C/c2cc(O)cc(O)c2C(=O)O1,66,106,65,52,36*
CCN(CC)c1ccc(N=Cc2c(O)n(Cc3ccccc3)c(=O)[nH]c2=O)cc1,97,74,86,70,17*
Cc1nn(Cc2ccccc2Cl)c(C)c1C(=O)OCC(=O)NC1CCCC(C)C1C (centres undefined),74,.,83,.,.
C[C@@H]1O[C@@H](O[C@H]2C[C@@H](O)[C@]3(CO)[C@H]4[C@H](O)C[C@]5(C)[C@@H](C6COC(=O)C6)CC[C@]5(O)[C@@H]4CC[C@]3(O)C2)[C@H](O)[C@H](O)[C@H]1O (some centres undefined),5,.,4.6*,.,.
Fc1ccc2c(c1)nnn2C1CCN(Cc2nnnn2C2CCCCC2)CC1,92,92,92,97,27*
O=C(NCc1ccc(C(=O)N2CCC3(CC2)OCCO3)cc1)c1ccc2c(c1)OCO2,.,99,91,98,90
COCCCn1c(N)c(C(=O)NCCC(C)C)c2nc3ccccc3nc21,2.7*,81,1.6*,87,18*
CCOC(=O)C1=C(N)Oc2cc(C)oc(=O)c2C12C(=O)N1c3c(cccc32)C(C)=CC1(C)C (centres undefined),63,98,31,83,73
Cc1cc(NC(=O)CCC(=O)N2CCC3(CC2)OCCO3)no1,104,.,89,.,.
O=P(NCc1ccccc1)(Oc1ccccc1)Oc1ccccc1,80,.,71,.,.
COc1ccccc1CCNC1C2CC3CC(C2)CC1C3 (centres undefined),63,.,55,.,.
Cc1c2cnn(CC(=O)N3CCC4(CC3)OCCO4)c(=O)c2c(C)n1Cc1ccccc1F,89,.,84,.,.
CCOC(=O)c1c(-n2c(C)cc(C=C3C(=O)NC(=S)NC3=O)c2C)sc2c1CCCC2,5,.,3.8*,.,.
Cc1cc(OCC(=O)NC2CCS(=O)(=O)C2)c2c3c(c(=O)oc2c1)CCC3 (centres undefined),80,102,82,97,92
O=c1c2ccccc2nc(-c2ccoc2)n1-c1ccccc1Cl,34,98,36,86,34*
CC(C)CCOC(=O)c1c(N)n(CC2CCCO2)c2nc3ccccc3nc12 (centres undefined),44,99,42,66,52
O=C(c1c[nH]cc1-c1ccccc1)c1cccc2ccccc12,79,60,70,77,84
Cc1nc2cc(C(=O)N3CCC4(CC3)OCCO4)ccc2n1-c1cccc(F)c1,95,99,98,100,88
CN1CCC2(CC1)NC(=O)C1=C(CN(C)CC1)N2,96,98,97,104,96
COc1cc(/C=C(/C)[N+](=O)[O-])ccc1OCc1ccccc1Cl,1.2*,.,1.6*,.,.
SMILES,HCT116 PTEN-null,Fibroblast inh,bCat KO growth,HUVEC inhibit,H69AR inhibit
Cc1oc(C(=O)Nc2ccc(O)cc2)cc1COc1ccccc1,94,104,91,63,29*
Cc1cccn2c(=O)c3c(nc12)N1CCC(Cc2ccccc2)CC1C1(C3)C(=O)N(C)C(=O)N(C)C1=O (centres undefined),70,103,68,74,29*
CC(=O)OC(C)(C)/C=C/C(=O)[C@](C)(O)[C@H]1[C@H](O)C[C@@]2(C)[C@@H]3CC=C4[C@H](C[C@H](O)C(=O)C4(C)C)[C@]3(C)C(=O)C[C@]12C,1.9*,.,2.4*,.,.
CCCOP(=O)(O)c1c([N+](=O)[O-])cc(C(F)(F)F)cc1[N+](=O)[O-] (tested in a mixture with another compound),98,111,100,82,84
CCCOC(=O)c1c(N)n(Cc2cccs2)c2nc3ccccc3nc12,83,96,75,75,41
Cc1ccccc1C1=NCC(=O)N(CC(=O)NCc2ccco2)c2sc3c(c21)CCCC3,79,94,90,87,80
COc1cccc(OC)c1C1=NCC(=O)Nc2c1oc1ccc(Br)cc21,16,60,15,46,34*
Cc1ccc(N=Nc2c(O)[nH]c(=O)[nH]c2=O)c([N+](=O)[O-])c1,84,.,91,.,.
CCCCn1c(O)c(C(CC)=NC(C)c2ccccc2)c(=O)[nH]c1=O (centres undefined),45,99,46,75,17*
OC(Cn1c2ccccc2c2ccccc21)C[n+]1cccc2ccccc21 (centres undefined),15,.,10,.,.
CCCCn1c(O)c(C(C)=NC(C)c2ccccc2)c(=O)[nH]c1=O (centres undefined),97,108,98,85,28*
O=C(c1ccc2c(=O)n(Cc3ccc4c(c3)OCO4)c(=S)[nH]c2c1)N1CCC2(CC1)OCCO2,86,100,90,101,32*
O=C(c1ccc2c(c1)ncn2C1CCCCCC1)N1CCC2(CC1)OCCO2,42,95,42,97,28*
CC(C)OC(=O)c1c(N)n(CC2CCCO2)c2nc3ccccc3nc12 (centres undefined),89,.,93,87,34*
CCOc1ccc(-n2c(O)c(C=Nc3ccc(N(CC)CC)cc3)c(=O)[nH]c2=O)cc1,73,103,71,90,54
CC(C)OCCCNC(=O)c1c(N)n(CC2CCCO2)c2nc3ccccc3nc12 (centres undefined),39,96,46,74,62
COc1cc(/C=C2/C(=O)NC(=O)N(c3ccccc3)C2=O)ccc1O,94,.,93,.,.
Cc1ccc(Cn2nnnc2CN2CCC(n3nnc4cc(C)ccc43)CC2)cc1,43,90,47,65,27*
CCCCn1c(N)c(C(=O)NCc2cccs2)c2nc3ccccc3nc21,16,71,18,71,35*
CCCCNC(=O)c1c(N)n(Cc2ccc3c(c2)OCO3)c2nc3ccccc3nc12,35,60,34,41,5.1*
CCC(C)N1CCN(C(=O)Cc2ccccc2)CC1 (centres undefined),100,99,95,99,90
COc1ccc(OC)c2c1CCC1NCCOC21 (centres undefined),87,.,105,.,.
CCCCCCOc1ccc(CN2CCN(CC)CC2)cc1,65,95,62,84,75
Cc1nn(C)cc1/C=C1/CC2C3CC=C4CC(O)CCC4(C)C3CCC2(C)C1=O (centres undefined),.,101,.,106,9.0*
Cc1nn(Cc2ccc(Cl)cc2Cl)c(Cl)c1C(=O)NC1CCCc2ccccc21 (centres undefined),57,.,67,.,.
O=c1[nH]c(=O)n(C2CCCCCC2)c(O)c1C=NC1CCN(Cc2ccccc2)CC1,73,95,93,103,35*
